Source: PubChem BioAssay
D1 mod – D1 dopamine receptor (human) allosteric modulation. P21728. HEK293 D1, CRE-luciferase, dopamine EC30 potentiation; actives deviate in either direction. B-score at 10 µM. 58,000 tested, 5.9% active. AID 641;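 active = luminescence count or its row- and column-corrected plate score outside the 99.7% band of the plate's sample wells, on either side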
S1P1 ag pot – activates or potentiates agonism at human S1P1 receptor; S1P1 CRE-bla cells, forskolin, beta-lactamase FRET, potentiator mode; S1P1 agonist co-added at EC20, 2 nM; 100% = saturating reference agonist, 0% = basal; activation, % at 9.5 µM; 56,000 tested, 0.57% active;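 active = activation above a cutoff set at the mean activation of all tested compounds plus 3 SD, cut at about 54% in these data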;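 note: forskolin at 4 µM as EC80 and the EC20 agonist is SEW2871; 100% = SEW2871 at its EC100 plus forskolin at EC80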
S1P3 ag – activates the human S1P3 receptor | Q99500 | S1P3 NFAT-BLA reporter cells, agonism, FRET ratio; relative to 1 µM S1P, basal subtracted | activation, % at 4.5 µM | 60,000 tested, 0.1% active | AID 373;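 active = activation above the screen-wide mean plus 3 SD, cut at about 4.5% in these data, passing the limit was not always enough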
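Measure – % activation relative to 1 µM S1P (100%), per plate · System – stable CHO line with human S1P3, Gα16, NFAT-BLA reporter · Timing – cells plated overnight, compound 4 h 37 °C, substrate 2 h RT · Technique – fluorescent BLA substrate, ex 405 nm, em 460/535 nm ratio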
M1 antag – M1 muscarinic receptor (rat) antagonism | P08482 | CHO-M1 cells, Fluo-4 calcium, ACh EC80 antagonist mode; stronger effect = lower value | B-score at 10 µM | 64,000 tested, 3.4% active;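 active = calcium fluorescence response, raw or row-and-column corrected B-score, differing from the plate sample mean either way at a set confidence level, mostly lower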
Target sequence (P08482 whole entry, looked up): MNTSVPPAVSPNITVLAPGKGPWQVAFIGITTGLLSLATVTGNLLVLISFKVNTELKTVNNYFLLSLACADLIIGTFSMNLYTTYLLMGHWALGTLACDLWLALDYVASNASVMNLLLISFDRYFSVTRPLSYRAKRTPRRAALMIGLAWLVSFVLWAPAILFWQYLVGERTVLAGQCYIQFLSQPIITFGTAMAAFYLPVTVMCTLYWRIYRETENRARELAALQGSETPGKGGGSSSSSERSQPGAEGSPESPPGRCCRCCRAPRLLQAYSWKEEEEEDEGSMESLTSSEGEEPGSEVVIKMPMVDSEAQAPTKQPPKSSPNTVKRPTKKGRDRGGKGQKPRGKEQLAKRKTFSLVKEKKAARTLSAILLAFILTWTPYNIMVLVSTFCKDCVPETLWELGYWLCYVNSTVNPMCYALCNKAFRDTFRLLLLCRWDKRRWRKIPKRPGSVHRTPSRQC
M1 agonist – activates the M1 muscarinic receptor | B-score at 10 µM | AID 626 | CHO-M1 cells, Fluo-4 calcium fluorescence, agonist mode; stronger effect = higher value | 64,000 tested, 3% active;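 active = fluorescence rise, raw or as B-score row- and column-corrected plate score, outside the 99.7% band of its plate's samples, either direction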
M1 antag conf – M1 muscarinic receptor (rat) antagonism, confirmed; AID 677; calcium response (max-min fluorescence) at 10 µM; shares compounds with M1 antag; 1,700 tested, 43% active; CHO-M1 cells, Fluo-4 calcium, ACh EC80 antagonism; stronger effect = lower value;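 active = calcium response below the same-plate mean of wells given acetylcholine alone at its 80%-effect dose, minus 3 SD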;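 note: raw fluorescence intensity difference in arbitrary instrument units and not normalized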
mGluR4 antag – mGluR4 (human) activity, M1 antagonist secondary assay; shares compounds with M1 antag; CHO-mGluR4 calcium flux, Fluo-4 fluorescence, glutamate EC80; stronger effect = lower value; fluorescence response (max-min) at 10 µM; 1,700 tested, 0.9% active; AID 678;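 active = fluorescence response below the plate's average for near-maximal glutamate wells, less 3 SD of those wells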;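 note: raw unnormalized fluorescence span taken in the window right after glutamate addition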
Active calls of the source: *. Only some compounds are listed: those with a hit (about 11% of all), similar ones and a draw of the others.

`CCN(CC)c1ccc(-c2nc3cnccc3n2C)cc1` gave D1 mod -0.8, S1P1 ag pot 10, S1P3 ag -1, M1 antag -14*, M1 agonist 0.14, M1 antag conf 64* and mGluR4 antag 253.
Cn1c(CCN2CCOCC2)nc2cc(NC(=O)COc3ccccc3)ccc21 was read as D1 mod -0.75, S1P1 ag pot 6, S1P3 ag 0, M1 antag -3.7*, M1 agonist -0.2, M1 antag conf 581 and mGluR4 antag 174.
CC(=O)c1ccccc1Oc1nc(CN2CCOCC2)nc2scc(-c3cccs3)c12 was read as D1 mod 0.02, S1P1 ag pot 16, S1P3 ag 1, M1 antag -2.3*, M1 agonist 0.18, M1 antag conf 478* and mGluR4 antag 183.
Screening COc1ccccc1N1CCN(C(=O)c2sc3nc(-c4ccccc4)cn3c2C)CC1 returned D1 mod -1.1, S1P1 ag pot -22, S1P3 ag 1, M1 antag -3.5*, M1 agonist 0.65, M1 antag conf 639 and mGluR4 antag 190.
Screening Cc1noc(C)c1CSc1nc2ccccc2[nH]1 returned D1 mod 0.0059, S1P1 ag pot -5, S1P3 ag 1, M1 antag -1.4*, M1 agonist 0.68, M1 antag conf 435* and mGluR4 antag 268.
Screening OC1CN=C2C=CC=CN2C1 (stereo not given) returned D1 mod -0.014, S1P1 ag pot -20, S1P3 ag 0, M1 antag 0.42 and M1 agonist -0.0058.
For COc1ccc(CNCCNC(=O)c2ccco2)c(OC)c1OC the results were D1 mod 0.22, S1P1 ag pot 1, S1P3 ag 0, M1 antag 0.022 and M1 agonist 0.039.
Screening COc1ccc(N2C(=O)CCC(C(C)=O)=C2C)cc1 returned D1 mod 0.42, S1P1 ag pot -5, S1P3 ag -1, M1 antag -0.19 and M1 agonist -0.72.
`COc1ccccc1S(=O)Cc1ccc(C(=O)NCCc2ccc(Cl)cc2)o1` (stereo not given) gave D1 mod -2.8, S1P1 ag pot 4, S1P3 ag 1, M1 antag -3.2*, M1 agonist 2.4, M1 antag conf 545 and mGluR4 antag 193.
Screening O=C(Nc1ccc(Cl)cc1)N1CCN(c2ccc3nnc(-c4ccc(F)cc4)n3n2)CC1 returned D1 mod 0.56, S1P1 ag pot -28, S1P3 ag 0, M1 antag -4.4*, M1 agonist 0.73, M1 antag conf 386* and mGluR4 antag 258.
`CCOC(=O)c1sc(NC(=O)c2cccs2)cc1C` gave D1 mod 2.1, S1P1 ag pot 14, S1P3 ag 1, M1 antag 0.35 and M1 agonist 0.46.
Screening CCC(C)NC(=O)c1ccccc1NC(=O)CN1C(=O)c2ccccc2S1(=O)=O (stereo not given) returned D1 mod -0.95, S1P1 ag pot -16, S1P3 ag 0, M1 antag -0.35 and M1 agonist -0.69.
O=C1C2C3CCCC3=C3CCCC3C2C(=O)N1c1ccccc1 (stereo not given) was read as D1 mod 0.58, S1P1 ag pot -35, S1P3 ag -1, M1 antag -3.2*, M1 agonist -0.15, M1 antag conf 321* and mGluR4 antag 195.
For CCCS(=O)(=O)N1CCN(C(=O)COc2ccc(-c3ccccc3)cc2)CC1 the results were D1 mod -0.5, S1P1 ag pot -18 and S1P3 ag -1.
Screening NC(=O)C1CCN(C(=O)c2cc3n(n2)C(C(F)(F)F)CC(c2ccco2)N3)CC1 (stereo not given) returned D1 mod -0.029, S1P1 ag pot -25, S1P3 ag 0, M1 antag -0.32 and M1 agonist 0.23.
O=c1[nH]cnc2cc(Cl)ccc12 was read as D1 mod 0.19, S1P1 ag pot 11, S1P3 ag -1, M1 antag 0.091 and M1 agonist -0.33.
`O=C(NC1CC2CCCC(C1)N2S(=O)(=O)c1ccccc1)c1ccccc1` (stereo not given) gave S1P1 ag pot -6, S1P3 ag -1, M1 antag 1 and M1 agonist -0.36.
Screening N#C/C(=C(/O)CN1CCOCC1)c1nc(-c2ccccc2)cs1 returned D1 mod 0.14, S1P1 ag pot 3, S1P3 ag 0, M1 antag 0.87 and M1 agonist -0.0064.
COC(=O)CC1Oc2ccccc2N(Cc2ccccc2)C1=O (stereo not given) was read as D1 mod 3.5, S1P1 ag pot -20, S1P3 ag -1, M1 antag -2.4*, M1 agonist -0.054, M1 antag conf 669 and mGluR4 antag 243.
Screening CCn1ncc(Br)c1C(=O)Nc1nccs1 returned D1 mod 0.041, S1P1 ag pot -12, S1P3 ag 0, M1 antag -0.33 and M1 agonist -0.55.
Cc1ccccc1-n1nnnc1SCC(N)=O was read as D1 mod -0.032, S1P1 ag pot 4, S1P3 ag 0, M1 antag -0.026 and M1 agonist -0.41.
`O=C(NCc1cccs1)C1CCC(=O)N1C1CCCCC1` (stereo not given) gave D1 mod -0.077, S1P1 ag pot 7, S1P3 ag -1, M1 antag -0.17 and M1 agonist -0.37.
Screening CC1CCCC(C)N1CC(O)COc1ccc(Cl)cc1 (stereo not given) returned D1 mod -0.52, S1P1 ag pot 2, S1P3 ag -2, M1 antag -3.2*, M1 agonist -0.12, M1 antag conf 501* and mGluR4 antag 224.
c1ccc2c(c1)nc1sccn12 was read as D1 mod -0.036, S1P1 ag pot -9, S1P3 ag -1, M1 antag -2.5*, M1 agonist 0.91, M1 antag conf 674 and mGluR4 antag 254.
`CCN1CCCC1CNC(=O)c1cc2c(-c3ccc(Cl)cc3)nn(C)c2s1` (stereo not given) gave D1 mod -1.8, S1P1 ag pot -55, S1P3 ag -1, M1 antag -4*, M1 agonist 0.33, M1 antag conf 430 and mGluR4 antag 200.
For CC(C)CC(NC(=O)C1CCC(C)CC1)C(=O)Nc1ccccn1 (stereo not given) the results were M1 antag -3.4*, M1 agonist 0.014, M1 antag conf 518 and mGluR4 antag 188.
